Measured values as given in ChEMBL document CHEMBL1124009 (J Med Chem, 1988).
Positions of bridges follow the written chain, without caps; N, C: chain ends. Non-standard residues stand in square brackets, D forms with d. Residues, ends and D or L forms follow the SMILES beside them. Tic = O=C(O)[C@@H]1Cc2ccccc2CN1; dTic = O=C(O)[C@H]1Cc2ccccc2CN1; Pen = CC(C)(S)[C@H](N)C(=O)O

Tests used:
Cavia porcellus [1] = species: Cavia porcellus; assay: Negative logarithm of antagonist concentration that requires doubling of agonist concentration to induce original agonist response; details: read-out: pA2 (converted)
[2] = Ratio of selective binding affinity of mu receptor to that of somatostatin receptor
[3] = biological target: Opioid receptors; mu & delta (Rattus norvegicus) (UniProt P33533+P33535); assay: Ratio of selective binding affinity of mu receptor to that of delta opioid receptor; assay type: protein assay
Sequence of Opioid receptors; mu & delta (Rattus norvegicus) (P33533 whole entry, looked up): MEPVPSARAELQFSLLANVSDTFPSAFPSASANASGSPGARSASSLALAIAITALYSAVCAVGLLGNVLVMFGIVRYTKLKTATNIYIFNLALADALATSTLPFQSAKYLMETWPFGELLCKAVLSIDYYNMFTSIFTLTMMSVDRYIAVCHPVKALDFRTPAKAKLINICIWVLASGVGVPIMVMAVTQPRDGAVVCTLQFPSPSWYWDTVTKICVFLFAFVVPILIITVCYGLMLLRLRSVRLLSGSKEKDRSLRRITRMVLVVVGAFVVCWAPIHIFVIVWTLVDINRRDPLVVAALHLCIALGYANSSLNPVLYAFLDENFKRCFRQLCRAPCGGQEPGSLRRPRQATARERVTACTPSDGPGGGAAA
Sequence of Opioid receptors; mu & delta (Rattus norvegicus) (P33535 whole entry, looked up): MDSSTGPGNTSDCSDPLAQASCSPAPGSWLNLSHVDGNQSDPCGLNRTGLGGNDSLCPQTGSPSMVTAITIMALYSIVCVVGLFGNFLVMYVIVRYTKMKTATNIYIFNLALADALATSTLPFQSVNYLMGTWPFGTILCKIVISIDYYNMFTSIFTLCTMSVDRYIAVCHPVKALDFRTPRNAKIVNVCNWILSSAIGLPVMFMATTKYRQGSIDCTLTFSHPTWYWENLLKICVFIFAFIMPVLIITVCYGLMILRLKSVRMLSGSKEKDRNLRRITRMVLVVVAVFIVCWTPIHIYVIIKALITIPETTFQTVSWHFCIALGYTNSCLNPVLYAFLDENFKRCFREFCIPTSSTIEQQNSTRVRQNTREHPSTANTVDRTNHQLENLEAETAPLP

Somatostatin receptor = assay: Binding affinity in competition with [125I]- CGP-23996 in somatostatin receptor binding to rat brain membrane
Outline: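 Rat whole-brain membranes (adult male Sprague–Dawley) at 1.0% final tissue were incubated with 0.2 nM [125I]CGP 23,996 and analogues at 100–0.3 μM. Buffer was 50 mM Tris pH 7.4 with 2.0 mg/mL BSA, 20 μg/mL bacitracin and 5 mM MgCl2. Incubation ran 1 h at 37 °C and ended by rapid filtration through BSA-soaked GF/B filters.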

Mu-type opioid receptor = Mu-type opioid receptor (Rattus norvegicus, UniProt P33535); assay: Binding affinity in competition with [3H]- CTOP in Opioid receptor mu 1 binding to rat brain membrane
Sequence of Mu-type opioid receptor (P33535 whole entry): as the sequence (P33535 whole entry, looked up) above
Outline: (§1)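 Brains (minus cerebellum) of male Sprague–Dawley rats (200–250 g) were homogenized, preincubated 30 min at 25 °C and centrifuged twice at 43000g. Homogenate at 0.5% final was incubated with 0.5 nM [3H]CTOP (μ) or 1.0 nM [3H]DPDPE (δ) in 50 mM Tris-HCl pH 7.4 with 5 mM MgCl2, BSA 1 mg/mL and 100 μM PMSF, 120 min at 25 °C, in duplicate. Nonspecific binding was taken with 1 μM naloxone; bound label was filtered and scintillation counted; curves were fit by nonlinear least squares.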

[4] = biological target: Delta-type opioid receptor (Rattus norvegicus, UniProt P33533); assay: Binding affinity in competition with [3H]- DPDPE in Opioid receptor delta 1 binding to rat brain membrane
Sequence of Delta-type opioid receptor (P33533 whole entry): as the sequence (P33533 whole entry, looked up) above
Outline: as §1

[5] = biological target: Mu-type opioid receptor (Rattus norvegicus) (UniProt P33535); assay: Percentage inhibition in competition with [3H]- CTOP in Opioid receptor mu 1 binding to rat brain membrane at 10000 nM
Sequence of Mu-type opioid receptor (Rattus norvegicus) (P33535 whole entry): as the sequence (P33535 whole entry, looked up) above

[6] = biological target: Mu-type opioid receptor (Rattus norvegicus) (UniProt P33535); assay: Binding affinity of compound in competition with [3H]- CTOP in Opioid receptor mu 1 binding to rat brain membrane at 10000 nM
Cavia porcellus [7] = species: Cavia porcellus; assay: Intrinsic agonist activity in guinea Pig Ileum (GPI) was determined; assay type: functional; details: filed as agonist
Outline: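 Longitudinal muscle–myenteric plexus strips of ileum from male Hartley guinea pigs (200–500 g) sat in Krebs–bicarbonate at 37 °C under 95% O2/5% CO2 at 1 g tension. Strips were field-stimulated at 0.1 Hz with 0.4-ms supramaximal pulses, and isometric twitches were recorded. Agonist action was taken as twitch inhibition. pA2 came from PL017 (μ agonist) dose–response curves without and with several antagonist concentrations.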

Row | Compound | Kb (Cavia porcellus [1]) [nM] | Ratio [2] | Ratio [3] | also measured
1 | C[C@@H](O)[C@H](NC(=O)[C@H]1NC(=O)[C@H]([C@@H](C)O)NC(=O)[C@H](CCCNC(=N)N)NC(=O)[C@@H](Cc2c[nH]c3ccccc23)NC(=O)[C@H](Cc2ccc(O)cc2)NC(=O)[C@@H](NC(=O)[C@H](N)Cc2ccccc2)CSSC1(C)C)C(N)=O | 75.9 | 4020 | 2530 | IC50 (Somatostatin receptor): 8452 nM
2 | C[C@@H](O)[C@H](NC(=O)[C@H]1NC(=O)[C@H]([C@@H](C)O)NC(=O)[C@H](CCCN)NC(=O)[C@@H](Cc2c[nH]c3ccccc23)NC(=O)[C@H](Cc2ccc(O)cc2)NC(=O)[C@@H](NC(=O)[C@H]2Cc3ccccc3CN2)CSSC1(C)C)C(N)=O | 41.7 | – | – | IC50 (Mu-type opioid receptor): 1.4 nM; IC50 [4]: 16000 nM
3 | C[C@@H](O)[C@H](NC(=O)[C@H]1NC(=O)[C@H](CC(N)=O)NC(=O)[C@H](Cc2ccccc2)NC(=O)[C@@H](NC(=O)[C@@H](N)Cc2ccc(O)cc2)CSSC1(C)C)C(N)=O | – | > 1.3 | > 1.3 | IC50 (Somatostatin receptor): >= 10000 nM
4 | CC(C)[C@H](NC(=O)[C@H]1NC(=O)[C@H]([C@@H](C)O)NC(=O)[C@H](CCCCN)NC(=O)[C@@H](Cc2c[nH]c3ccccc23)NC(=O)[C@H](Cc2ccc(O)cc2)NC(=O)[C@@H](NC(=O)[C@H]2Cc3ccccc3CN2)CSSC1(C)C)C(N)=O | 257 | – | – | IC50 (Mu-type opioid receptor): 46 nM; IC50 [4]: 2120 nM
5 | CC(C)[C@H](NC(=O)[C@H]1NC(=O)[C@H]([C@@H](C)O)NC(=O)[C@H](CCCCN)NC(=O)[C@H](Cc2c[nH]c3ccccc23)NC(=O)[C@H](Cc2ccc(O)cc2)NC(=O)[C@@H](NC(=O)[C@H]2Cc3ccccc3CN2)CSSC1(C)C)C(N)=O | – | 43 | 46 | IC50 (Somatostatin receptor): 1992 nM
6 | C[C@@H](O)[C@H](NC(=O)[C@H]1NC(=O)[C@H]([C@@H](C)O)NC(=O)[C@H](CCCCN)NC(=O)[C@@H](Cc2c[nH]c3ccccc23)NC(=O)[C@H](Cc2ccc(O)cc2)NC(=O)[C@@H](NC(=O)[C@H](N)Cc2ccccc2)CSSC1(C)C)C(N)=O | 79.4 | – | – | IC50 [4]: 1150 nM
7 | C[C@@H](O)[C@H](NC(=O)[C@H]1NC(=O)[C@H]([C@@H](C)O)NC(=O)[C@H](CCCCN)NC(=O)[C@H](Cc2c[nH]c3ccccc23)NC(=O)[C@H](Cc2ccc(O)cc2)NC(=O)[C@@H](NC(=O)[C@@H](N)Cc2ccccc2)CSSC1(C)C)C(N)=O | – | 395 | 312 | IC50 (Somatostatin receptor): 1462 nM
8 | C[C@@H](O)[C@H](NC(=O)[C@H]1NC(=O)[C@H](CC(N)=O)NC(=O)[C@H](Cc2ccc(O)cc2)NC(=O)[C@@H](NC(=O)[C@@H](N)Cc2ccccc2)CSSC1(C)C)C(N)=O | – | – | – | inhibition [5]: 17%; IC50 (Somatostatin receptor): > 100000 nM
9 | C[C@@H](O)[C@H](NC(=O)[C@H]1NC(=O)[C@H]([C@@H](C)O)NC(=O)[C@H](CCCN=C(N)N)NC(=O)[C@H](Cc2c[nH]c3ccccc23)NC(=O)[C@H](Cc2ccc(O)cc2)NC(=O)[C@@H](NC(=O)[C@@H]2Cc3ccccc3CN2)CSSC1(C)C)C(N)=O (H-[Tic]CYWRT[Pen]T-NH2; disulfide 2-7) | – | 28600 | 1060 | IC50 (Somatostatin receptor): 34336 nM
10 | C[C@@H](O)[C@H](NC(=O)[C@H]1NC(=O)[C@H]([C@@H](C)O)NC(=O)[C@H](CCCN=C(N)N)NC(=O)[C@@H](Cc2c[nH]c3ccccc23)NC(=O)[C@H](Cc2ccc(O)cc2)NC(=O)[C@@H](NC(=O)[C@H]2Cc3ccccc3CN2)CSSC1(C)C)C(N)=O (H-[dTic]CY[dW]RT[Pen]T-NH2; disulfide 2-7) | 2.04 | – | – | IC50 (Mu-type opioid receptor): 1.2 nM; IC50 [4]: 1270 nM
11 | C[C@@H](O)[C@H](NC(=O)[C@H]1NC(=O)[C@H]([C@@H](C)O)NC(=O)[C@H](CCCCN)NC(=O)C(Cc2c[nH]c3ccccc23)NC(=O)[C@@H](Cc2ccc(O)cc2)NC(=O)[C@@H](NC(=O)[C@H]2Cc3ccccc3CN2)CSSC1(C)C)C(N)=O (stereo in doubt) [listing 1 of 2 here] | 7.94 | – | – | IC50 (Mu-type opioid receptor): 1.2 nM; IC50 [4]: 9320 nM
12 | C[C@@H](O)[C@@H]1NC(=O)[C@H](CCCCN)NC(=O)C(Cc2c[nH]c3ccccc23)NC(=O)[C@H](Cc2ccc(O)cc2)NC(=O)[C@@H](NC(=O)[C@H](N)Cc2ccccc2)CSSC(C)(C)[C@@H](C(=O)N[C@@H](CO)C(N)=O)NC1=O (stereo in doubt) | 575 | – | – | IC50 (Mu-type opioid receptor): 20 nM; IC50 [4]: > 10000 nM
13 | CN[C@H](Cc1ccccc1)C(=O)N[C@H]1CSSC(C)(C)[C@@H](C(=O)N[C@H](C(N)=O)[C@@H](C)O)NC(=O)[C@H]([C@@H](C)O)NC(=O)[C@H](CCCN)NC(=O)C(Cc2c[nH]c3ccccc23)NC(=O)[C@H](Cc2ccc(O)cc2)NC1=O (stereo in doubt) | – | 28 | > 35 | –
14 | C[C@@H](O)[C@@H]1NC(=O)[C@H](CCCCN)NC(=O)C(Cc2c[nH]c3ccccc23)NC(=O)[C@H](Cc2ccc(O)cc2)NC(=O)[C@@H](NC(=O)[C@H](N)Cc2ccccc2)CSSC(C)(C)[C@@H](C(=O)N[C@@H](CC(=O)O)C(N)=O)NC1=O (stereo in doubt) | – | 2.4 | > 2.9 | –
15 | C[C@@H](O)[C@@H]1NC(=O)[C@H](CCCCN)NC(=O)C(Cc2c[nH]c3ccccc23)NC(=O)[C@H](Cc2ccc(O)cc2)NC(=O)[C@@H](NC(=O)[C@H](N)Cc2ccccc2)CSSC(C)(C)[C@@H](C(N)=O)NC1=O (stereo in doubt) | – | 17 | > 87 | –
16 | C[C@@H](O)[C@@H]1NC(=O)[C@H](CCCN)NC(=O)C(Cc2c[nH]c3ccccc23)NC(=O)[C@H](Cc2ccc(O)cc2)NC(=O)[C@@H](NC(=O)[C@H](N)Cc2ccccc2)CSSC(C)(C)[C@@H](C(N)=O)NC1=O (stereo in doubt) | – | 253 | > 53 | –
17 | C[C@@H](O)[C@H](NC(=O)[C@@H]1NC(=O)[C@H](CCCCN)NC(=O)C(Cc2c[nH]c3ccccc23)NC(=O)[C@H](Cc2ccc(O)cc2)NC(=O)[C@@H](NC(=O)[C@@H](N)Cc2ccccc2)CSSC1(C)C)C(N)=O (stereo in doubt) | – | – | – | inhibition [6]: 18%
18 | C[C@@H](O)[C@H](NC(=O)[C@H]1NC(=O)[C@H](CCCCN)NC(=O)C(Cc2c[nH]c3ccccc23)NC(=O)[C@@H](Cc2ccc(O)cc2)NC(=O)[C@@H](NC(=O)[C@H]2Cc3ccccc3CN2)CSSC1(C)C)C(N)=O (stereo in doubt) | – | 1.5 | > 1 | –
19 | C[C@@H](O)[C@H](NC(=O)[C@H]1NC(=O)[C@H]([C@@H](C)O)NC(=O)[C@H](CCCCN)NC(=O)C(Cc2c[nH]c3ccccc23)NC(=O)[C@@H](Cc2ccc(O)cc2)NC(=O)[C@@H](NC(=O)[C@H]2Cc3ccccc3CN2)CSSC1(C)C)C(N)=O (stereo in doubt) [listing 2 of 2 here] | – | 791 | 7770 | –
20 | C[C@@H](O)[C@H](NC(=O)[C@H]1NC(=O)[C@H]([C@@H](C)O)NC(=O)[C@H](CCCCN)NC(=O)C(Cc2c[nH]c3ccccc23)NC(=O)[C@H](Cc2ccc(O)cc2)NC(=O)[C@@H](NC(=O)C(N)Cc2c[nH]c3ccccc23)CSSC1(C)C)C(N)=O (stereo in doubt) | – | 254 | > 1590 | Activity (Cavia porcellus [7]): Agonist
21 | C[C@@H](O)[C@H](NC(=O)[C@H]1NC(=O)[C@H]([C@@H](C)O)NC(=O)[C@H](CCCN)NC(=O)C(Cc2c[nH]c3ccccc23)NC(=O)[C@@H](Cc2ccc(O)cc2)NC(=O)[C@@H](NC(=O)[C@H]2Cc3ccccc3CN2C(=O)CN)CSSC1(C)C)C(N)=O (stereo in doubt) | – | 70 | 19 | –
